Assay results of several laboratories.
Protocols differ between the studies behind these lines.
Cell line: UACC-62
Observed: cell growth or viability

The GI50 of `COc1cccc(Oc2ccccc2NC(=O)CNC(=O)c2cccc3ccccc23)c1` is reported as 0.209 µM (SRB; 48 h).
The inhibition of `COc1ccc(C(=O)/C=C/c2cccc3ccccc23)cc1S(N)(=O)=O` is reported as 158% (SRB; 10 µM).
`COc1ccc(-c2ccc(-c3ccc(C(=N)N)nc3)s2)cc1` gave a GI50 of 1.81 µM (SRB).
For `Cc1cc(C)n(C(=S)[S][Au][PH](CCCCCC[PH]([Au][S]C(=S)n2nc(C)cc2C)(c2ccccc2)c2ccccc2)(c2ccccc2)c2ccccc2)n1`, the GI50 was 0.25 µM.
The IC50 of `O=C1NCCc2[nH]c(-c3ccncc3)cc21` is reported as 6.12 µM.
With `COc1cc(-c2ccc(-c3ccc(C(=N)N)nc3)s2)cc(OC)c1OC` the GI50 was 1.73 µM (SRB).
The IC50 of `O=C1NC(=NCc2cccs2)S/C1=C\c1ccc2ncccc2c1` is reported as > 10 µM.
The GI50 of `COc1ccc(C(=O)/C=C/c2cccnc2)cc1S(N)(=O)=O` is reported as 12.9 µM (SRB; 48 h).
